{
  "source": "ChEMBL document CHEMBL1144047",
  "about": "“Design and synthesis of diketopiperazine and acyclic analogs related to the caprazamycins and liposidomycins as potential antibacterial agents” (2008)",
  "format_in_all_cases": "functional",
  "key": {"Corynebacterium bovis": {"test_system": "Corynebacterium bovis", "experiment": "Antibacterial activity against Corynebacterium bovis 1810 after 18 hrs by serial agar dilution method", "outline": "(§1)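 MIC determined by serial agar dilution on plain Mueller–Hinton agar; read after 18 h incubation at 37 °C.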"}, "Staphylococcus aureus [1]": {"test_system": "Staphylococcus aureus", "experiment": "Antibacterial activity against Staphylococcus aureus Smith after 18 hrs by serial agar dilution method", "outline": "as §1"}, "Micrococcus luteus [2]": {"test_system": "Micrococcus luteus", "experiment": "Antibacterial activity against Micrococcus luteus FDA16 after 18 hrs by serial agar dilution method", "outline": "as §1"}, "Micrococcus luteus [3]": {"test_system": "Micrococcus luteus", "experiment": "Antibacterial activity against Micrococcus luteus PCI1001 after 18 hrs by serial agar dilution method", "settings": "PCI1001, 18 h", "outline": "as §1"}, "Enterococcus faecalis": {"test_system": "Enterococcus faecalis", "experiment": "Antibacterial activity against Enterococcus faecalis NCTC-12201 after 18 hrs by serial agar dilution method", "outline": "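MIC by serial agar dilution on Mueller–Hinton agar supplemented with 5% sheep blood; plates incubated 18 hours at 37 °C under 5% CO₂ before reading.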"}, "[4]": {"test_system": "Mycobacterium tuberculosis", "experiment": "Antibacterial activity against Mycobacterium tuberculosis H37Rv at 6.25 ug/ml by microplate Alamar blue assay", "outline": "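M. tuberculosis H37Rv (ATCC 27294) grown in BACTEC 12B medium; microplate Alamar blue assay; growth inhibition rate recorded at 6.25 µg/mL.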"}, "Staphylococcus aureus [5]": {"test_system": "Staphylococcus aureus", "experiment": "Antibacterial activity against MDR-Staphylococcus aureus MS9610 after 18 hrs by serial agar dilution method", "outline": "(§2)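 MIC by serial agar dilution on Mueller–Hinton agar (no supplement for staphylococci); plates read after 18 h incubation at 37 °C.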"}, "[6]": {"test_system": "Mycolicibacterium smegmatis", "experiment": "Antibacterial activity against Mycobacterium smegmatis ATCC607 after 42 hrs by serial agar dilution method", "outline": "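Serial agar dilution MIC using Mueller–Hinton agar containing 5% glycerol; growth read after 42 h at 37 °C.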"}, "Bacillus subtilis": {"test_system": "Bacillus subtilis", "experiment": "Antibacterial activity against Bacillus subtilis NRRLB-558 after 18 hrs by serial agar dilution method", "outline": "as §1"}, "Staphylococcus aureus [7]": {"test_system": "Staphylococcus aureus", "experiment": "Antibacterial activity against methicillin-resistant Staphylococcus aureus 5 after 18 hrs by serial agar dilution method", "outline": "as §2"}},
  "data": [
    {"molecule": "NC[C@H]1O[C@@H](O[C@H]([C@H]2O[C@@H](n3ccc(=O)[nH]c3=O)[C@H](O)[C@@H]2O)[C@@H]2NC(=O)[C@H](COC(=O)c3ccc(-c4ccccc4)cc3)NC2=O)[C@H](O)[C@@H]1O", "values": [
      {"measurement": "MIC", "setting": "Corynebacterium bovis", "result": "> 100", "unit": "µg/mL"},
      {"measurement": "MIC", "setting": "Staphylococcus aureus [1]", "result": "> 100", "unit": "µg/mL"},
      {"measurement": "MIC", "setting": "Micrococcus luteus [2]", "result": "> 100", "unit": "µg/mL"},
      {"measurement": "MIC", "setting": "Micrococcus luteus [3]", "result": 100, "unit": "µg/mL"},
      {"measurement": "MIC", "setting": "Enterococcus faecalis", "result": "> 100", "unit": "µg/mL"},
      {"measurement": "inhibition at 6.25 µg/mL", "setting": "[4]", "result": 48, "unit": "%"},
      {"measurement": "MIC", "setting": "Staphylococcus aureus [5]", "result": "> 100", "unit": "µg/mL"},
      {"measurement": "MIC", "setting": "[6]", "result": 100, "unit": "µg/mL"},
      {"measurement": "MIC", "setting": "Bacillus subtilis", "result": "> 100", "unit": "µg/mL"}
    ]},
    {"molecule": "NC[C@H]1O[C@@H](O[C@H]([C@H]2O[C@@H](n3ccc(=O)[nH]c3=O)[C@H](O)[C@@H]2O)[C@H](N)C(=O)N[C@H](COC(=O)c2ccc(-c3ccccc3)cc2)C(=O)O)[C@H](O)[C@@H]1O", "values": [
      {"measurement": "MIC", "setting": "Corynebacterium bovis", "result": "> 100", "unit": "µg/mL"},
      {"measurement": "MIC", "setting": "Staphylococcus aureus [1]", "result": "> 100", "unit": "µg/mL"},
      {"measurement": "MIC", "setting": "Micrococcus luteus [2]", "result": "> 100", "unit": "µg/mL"},
      {"measurement": "MIC", "setting": "Micrococcus luteus [3]", "result": "> 100", "unit": "µg/mL"},
      {"measurement": "MIC", "setting": "Enterococcus faecalis", "result": "> 100", "unit": "µg/mL"},
      {"measurement": "inhibition at 6.25 µg/mL", "setting": "[4]", "result": 27, "unit": "%"},
      {"measurement": "MIC", "setting": "Staphylococcus aureus [5]", "result": "> 100", "unit": "µg/mL"},
      {"measurement": "MIC", "setting": "[6]", "result": 100, "unit": "µg/mL"},
      {"measurement": "MIC", "setting": "Bacillus subtilis", "result": "> 100", "unit": "µg/mL"}
    ]},
    {"molecule": "NC[C@H]1O[C@@H](O[C@H]([C@H]2O[C@@H](n3ccc(=O)[nH]c3=O)[C@H](O)[C@@H]2O)[C@H](N)C(=O)N[C@@H](CO)C(=O)O)[C@H](O)[C@@H]1O", "values": [
      {"measurement": "MIC", "setting": "Corynebacterium bovis", "result": "> 100", "unit": "µg/mL"},
      {"measurement": "MIC", "setting": "Staphylococcus aureus [1]", "result": "> 100", "unit": "µg/mL"},
      {"measurement": "MIC", "setting": "Micrococcus luteus [2]", "result": "> 100", "unit": "µg/mL"},
      {"measurement": "MIC", "setting": "Micrococcus luteus [3]", "result": "> 100", "unit": "µg/mL"},
      {"measurement": "MIC", "setting": "Enterococcus faecalis", "result": "> 100", "unit": "µg/mL"},
      {"measurement": "MIC", "setting": "Staphylococcus aureus [5]", "result": "> 100", "unit": "µg/mL"},
      {"measurement": "MIC", "setting": "[6]", "result": 100, "unit": "µg/mL"},
      {"measurement": "MIC", "setting": "Bacillus subtilis", "result": "> 100", "unit": "µg/mL"}
    ]},
    {"molecule": "NC[C@H]1O[C@@H](O[C@H]([C@H]2O[C@@H](n3ccc(=O)[nH]c3=O)[C@H](O)[C@@H]2O)[C@H](N)C(=O)N[C@@H](COC(=O)c2ccc(-c3ccccc3)cc2)C(=O)O)[C@H](O)[C@@H]1O", "values": [
      {"measurement": "MIC", "setting": "Corynebacterium bovis", "result": 100, "unit": "µg/mL"},
      {"measurement": "MIC", "setting": "Staphylococcus aureus [1]", "result": "> 100", "unit": "µg/mL"},
      {"measurement": "MIC", "setting": "Micrococcus luteus [2]", "result": "> 100", "unit": "µg/mL"},
      {"measurement": "MIC", "setting": "Micrococcus luteus [3]", "result": 50, "unit": "µg/mL"},
      {"measurement": "MIC", "setting": "Enterococcus faecalis", "result": "> 100", "unit": "µg/mL"},
      {"measurement": "inhibition at 6.25 µg/mL", "setting": "[4]", "result": 52, "unit": "%"},
      {"measurement": "MIC", "setting": "Staphylococcus aureus [5]", "result": "> 100", "unit": "µg/mL"},
      {"measurement": "MIC", "setting": "[6]", "result": 100, "unit": "µg/mL"},
      {"measurement": "MIC", "setting": "Bacillus subtilis", "result": "> 100", "unit": "µg/mL"}
    ]},
    {"molecule": "CCCCCCCCCCCCCCCC(=O)OC[C@H](NC(=O)[C@@H](N)[C@H](O[C@@H]1O[C@H](CN)[C@@H](O)[C@H]1O)[C@H]1O[C@@H](n2ccc(=O)[nH]c2=O)[C@H](O)[C@@H]1O)C(=O)O", "values": [
      {"measurement": "MIC", "setting": "Corynebacterium bovis", "result": 12.5, "unit": "µg/mL"},
      {"measurement": "MIC", "setting": "Staphylococcus aureus [1]", "result": 25, "unit": "µg/mL"},
      {"measurement": "MIC", "setting": "Micrococcus luteus [2]", "result": 50, "unit": "µg/mL"},
      {"measurement": "MIC", "setting": "Staphylococcus aureus [7]", "result": 50, "unit": "µg/mL"},
      {"measurement": "MIC", "setting": "Micrococcus luteus [3]", "result": 25, "unit": "µg/mL"},
      {"measurement": "MIC", "setting": "Enterococcus faecalis", "result": 50, "unit": "µg/mL"},
      {"measurement": "inhibition at 6.25 µg/mL", "setting": "[4]", "result": 51, "unit": "%"},
      {"measurement": "MIC", "setting": "Staphylococcus aureus [5]", "result": 50, "unit": "µg/mL"},
      {"measurement": "MIC", "setting": "[6]", "result": 100, "unit": "µg/mL"},
      {"measurement": "MIC", "setting": "Bacillus subtilis", "result": 25, "unit": "µg/mL"}
    ]},
    {"molecule": "CCCCCCCCCCCCCCCC(=O)OC[C@@H]1NC(=O)[C@H]([C@H](O[C@@H]2O[C@H](CN)[C@@H](O)[C@H]2O)[C@H]2O[C@@H](n3ccc(=O)[nH]c3=O)[C@H](O)[C@@H]2O)NC1=O", "values": [
      {"measurement": "MIC", "setting": "Corynebacterium bovis", "result": 50, "unit": "µg/mL"},
      {"measurement": "MIC", "setting": "Staphylococcus aureus [1]", "result": 25, "unit": "µg/mL"},
      {"measurement": "MIC", "setting": "Micrococcus luteus [2]", "result": 25, "unit": "µg/mL"},
      {"measurement": "MIC", "setting": "Staphylococcus aureus [7]", "result": 100, "unit": "µg/mL"},
      {"measurement": "MIC", "setting": "Micrococcus luteus [3]", "result": 50, "unit": "µg/mL"},
      {"measurement": "MIC", "setting": "Enterococcus faecalis", "result": 100, "unit": "µg/mL"},
      {"measurement": "inhibition at 6.25 µg/mL", "setting": "[4]", "result": 35, "unit": "%"},
      {"measurement": "MIC", "setting": "Staphylococcus aureus [5]", "result": 100, "unit": "µg/mL"},
      {"measurement": "MIC", "setting": "[6]", "result": 100, "unit": "µg/mL"},
      {"measurement": "MIC", "setting": "Bacillus subtilis", "result": 25, "unit": "µg/mL"}
    ]},
    {"molecule": "CCCCCCCCCCCCCCCC(=O)OC[C@@H](NC(=O)[C@@H](N)[C@H](O[C@@H]1O[C@H](CN)[C@@H](O)[C@H]1O)[C@H]1O[C@@H](n2ccc(=O)[nH]c2=O)[C@H](O)[C@@H]1O)C(=O)O", "values": [
      {"measurement": "MIC", "setting": "Corynebacterium bovis", "result": 12.5, "unit": "µg/mL"},
      {"measurement": "MIC", "setting": "Staphylococcus aureus [1]", "result": 25, "unit": "µg/mL"},
      {"measurement": "MIC", "setting": "Micrococcus luteus [2]", "result": 50, "unit": "µg/mL"},
      {"measurement": "MIC", "setting": "Staphylococcus aureus [7]", "result": 50, "unit": "µg/mL"},
      {"measurement": "MIC", "setting": "Micrococcus luteus [3]", "result": 12.5, "unit": "µg/mL"},
      {"measurement": "MIC", "setting": "Enterococcus faecalis", "result": 50, "unit": "µg/mL"},
      {"measurement": "inhibition at 6.25 µg/mL", "setting": "[4]", "result": 59, "unit": "%"},
      {"measurement": "MIC", "setting": "Staphylococcus aureus [5]", "result": 50, "unit": "µg/mL"},
      {"measurement": "MIC", "setting": "[6]", "result": 50, "unit": "µg/mL"},
      {"measurement": "MIC", "setting": "Bacillus subtilis", "result": 25, "unit": "µg/mL"}
    ]},
    {"molecule": "NC[C@H]1O[C@@H](O[C@H]([C@H]2O[C@@H](n3ccc(=O)[nH]c3=O)[C@H](O)[C@@H]2O)[C@@H]2NC(=O)[C@@H](COC(=O)c3ccc(-c4ccccc4)cc3)NC2=O)[C@H](O)[C@@H]1O", "values": [
      {"measurement": "MIC", "setting": "Corynebacterium bovis", "result": "> 100", "unit": "µg/mL"},
      {"measurement": "MIC", "setting": "Staphylococcus aureus [1]", "result": "> 100", "unit": "µg/mL"},
      {"measurement": "MIC", "setting": "Micrococcus luteus [2]", "result": "> 100", "unit": "µg/mL"},
      {"measurement": "MIC", "setting": "Micrococcus luteus [3]", "result": "> 100", "unit": "µg/mL"},
      {"measurement": "MIC", "setting": "Enterococcus faecalis", "result": "> 100", "unit": "µg/mL"},
      {"measurement": "inhibition at 6.25 µg/mL", "setting": "[4]", "result": 29, "unit": "%"},
      {"measurement": "MIC", "setting": "Staphylococcus aureus [5]", "result": "> 100", "unit": "µg/mL"},
      {"measurement": "MIC", "setting": "[6]", "result": "> 100", "unit": "µg/mL"},
      {"measurement": "MIC", "setting": "Bacillus subtilis", "result": "> 100", "unit": "µg/mL"}
    ]}
  ]
}
